ChEMBL document CHEMBL4138082 (Eur J Med Chem, 2017)
Activity calls are given as the source filed them. The calls are words filed in the database; no cut-off is given here.

Assays:
HepG2 [1] = assay: Cell cycle arrest in human HepG2 cells assessed as G1 phase accumulation at 0.0625 uM after 48 hrs by propidium iodide staining based flow cytometry (reference value: 32.74%); assay type: functional
Summary of the method: (§1)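 HepG-2 cells were plated and grown 24 h at 37 °C, then treated 48 h at 0, 0.0625, 0.125 or 0.25 µM, with 0.1% DMSO as control. Cells were fixed overnight in 70% ethanol at 4 °C, treated with RNase A and stained with propidium iodide. DNA content was measured by flow cytometry to give cell-cycle phase distribution.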

PC-3 = assay: Antiproliferative activity against human PC3 cells after 72 hrs by MTT assay; assay type: functional, cell-based; conditions: PC-3, 72 h
Summary of the method: (§2)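 MTT assay. Cells were seeded and grown 24 h at 37 °C in 5% CO2, then exposed to compound or left untreated for 72 h. MTT (5 mg/mL stock) was added for 4 h and the formazan dissolved in DMSO. OD was read at 570 nm. IC50 is the concentration giving 50% growth inhibition, reported as mean ± SD of three independent experiments. Vehicle reference was 0.1% DMSO.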

HepG2 [2] = assay: Antiproliferative activity against human HepG2 cells after 72 hrs by MTT assay; assay type: functional, cell-based; conditions: HepG2, 72 h; summary of the method: as §2
L02 = assay: Cytotoxicity against human L02 cells assessed as reduction in cell viability after 72 hrs by MTT assay; assay type: cell-based; conditions: L02, 72 h; summary of the method: as §2
[3] = Selectivity index, ratio of IC50 for human L02 cells to IC50 for human HepG2 cells; assay type: toxicity; conditions: L02 cells and HepG2 cells, read-out: Ratio IC50
Summary of the method: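 MTT assay: cells grown 24 h at 37 °C, 5% CO2, then exposed 72 h; MTT (5 mg/mL) added for 4 h, formazan dissolved in DMSO, OD read at 570 nm. Vehicle 0.1% DMSO. Three independent experiments.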

[4] = Drug metabolism in human HepG2 cells assessed as NO release by measuring nitrite formation at 100 uM after 1 hr by Griess assay; assay type: ADME, cell-based; conditions: hepg2, 1 h
Summary of the method: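 HepG-2 or L-02 cells were exposed to 100 µM of each compound for 60 min and then harvested. Lysates were mixed with Griess reagent for 10 min at 37 °C and absorbance was read at 550 nm. NO release is expressed as nitrite, reported as mean ± SD of three independent experiments.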

HepG2 [5] = assay: Cell cycle arrest in human HepG2 cells assessed as S phase accumulation at 0.0625 uM after 48 hrs by propidium iodide staining based flow cytometry (reference value: 43.88%); assay type: functional; summary of the method: as §1
HepG2 [6] = assay: Cell cycle arrest in human HepG2 cells assessed as G1 phase accumulation at 0.125 uM after 48 hrs by propidium iodide staining based flow cytometry (reference value: 32.74%); assay type: functional; summary of the method: as §1
HepG2 [7] = assay: Cell cycle arrest in human HepG2 cells assessed as G2 phase accumulation at 0.25 uM after 48 hrs by propidium iodide staining based flow cytometry (reference value: 23.38%); assay type: functional; summary of the method: as §1
HepG2 [8] = assay: Cell cycle arrest in human HepG2 cells assessed as G1 phase accumulation at 0.0625 uM after 48 hrs in presence of hemoglobin by propidium iodide staining based flow cytometry (reference value: 52.93%); assay type: functional
HepG2 [9] = assay: Cell cycle arrest in human HepG2 cells assessed as G2 phase accumulation at 0.0625 uM after 48 hrs in presence of hemoglobin by propidium iodide staining based flow cytometry (reference value: 10.67%); assay type: functional
HepG2 [10] = assay: Cell cycle arrest in human HepG2 cells assessed as G1 phase accumulation at 0.125 uM after 48 hrs in presence of hemoglobin by propidium iodide staining based flow cytometry (reference value: 52.93%); assay type: functional
HepG2 [11] = assay: Cell cycle arrest in human HepG2 cells assessed as S phase accumulation at 0.125 uM after 48 hrs in presence of hemoglobin by propidium iodide staining based flow cytometry (reference value: 36.40%); assay type: functional
HepG2 [12] = assay: Induction of apoptosis in human HepG2 cells assessed as nuclear fragmentation at 0.0625 to 0.25 uM measured after 48 hrs by Hoechst 33258 staining based fluorescent microscopic analysis; assay type: functional, cell-based
HepG2 [13] = assay: Induction of apoptosis in human HepG2 cells assessed as late apoptotic cells at 0.0625 uM after 48 hrs by […] based flow cytometry (reference value: 3.36%); assay type: functional
HepG2 [14] = assay: Induction of apoptosis in human HepG2 cells assessed as necrotic cells at 0.0625 uM after 48 hrs by Annexin V-APC/7-AAD staining based flow cytometry (reference value: 2.40%); assay type: functional
HepG2 [15] = assay: Induction of apoptosis in human HepG2 cells assessed as early apoptotic cells at 0.125 uM after 48 hrs by […] based flow cytometry (reference value: 3.18%); assay type: functional
HepG2 [16] = assay: Induction of apoptosis in human HepG2 cells assessed as early apoptotic cells at 0.0625 uM after 48 hrs in presence of hemoglobin by Annexin V-APC/7-AAD staining based flow cytometry (reference value: 3.18%); assay type: functional
HepG2 [17] = assay: Induction of apoptosis in human HepG2 cells assessed as early apoptotic cells at 0.125 uM after 48 hrs in presence of hemoglobin by Annexin V-APC/7-AAD staining based flow cytometry (reference value: 3.18%); assay type: functional
HepG2 [18] = assay: Induction of apoptosis in human HepG2 cells assessed as late apoptotic cells at 0.125 uM after 48 hrs in presence of hemoglobin by Annexin V-APC/7-AAD staining based flow cytometry (reference value: 3.36%); assay type: functional
HepG2 [19] = assay: Induction of apoptosis in human HepG2 cells assessed as early apoptotic cells at 0.25 uM after 48 hrs in presence of hemoglobin by Annexin V-APC/7-AAD staining based flow cytometry (reference value: 3.18%); assay type: functional
HepG2 [20] = assay: Induction of apoptosis in human HepG2 cells assessed as late apoptotic cells at 0.25 uM after 48 hrs in presence of hemoglobin by Annexin V-APC/7-AAD staining based flow cytometry (reference value: 3.36%); assay type: functional
HepG2 [21] = assay: Induction of apoptosis in human HepG2 cells after 48 hrs by […]; assay type: functional, cell-based
HepG2 [22] = assay: Induction of apoptosis in human HepG2 cells assessed as cell population with mitochondrial membrane potential loss at 0.0625 uM measured after 48 hrs by JC-1 staining based flow cytometry (reference value: 1.49%); assay type: functional
Summary of the method: (§3)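 HepG-2 cells were exposed 48 h to 0.0625, 0.125 or 0.25 µM or to vehicle, then washed in PBS and stained with JC-1 in the dark. Red aggregate versus green monomer fluorescence was measured by flow cytometry to give the percentages of cells with healthy versus collapsed mitochondrial membrane potential.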

HepG2 [23] = assay: Induction of apoptosis in human HepG2 cells assessed as cell population with intact mitochondrial membrane potential at 0.125 uM measured after 48 hrs by JC-1 staining based flow cytometry (reference value: 98.51%); assay type: functional; summary of the method: as §3
HepG2 [24] = assay: Induction of apoptosis in human HepG2 cells assessed as cell population with mitochondrial membrane potential loss at 0.25 uM measured after 48 hrs by JC-1 staining based flow cytometry (reference value: 1.49%); assay type: functional; summary of the method: as §3
HepG2 [25] = assay: Upregulation of Bax level in human HepG2 cells up to 0.25 uM after 48 hrs by Western blot method; assay type: functional, cell-based
HepG2 [26] = assay: Upregulation of caspase 3 level in human HepG2 cells up to 0.25 uM after 48 hrs by Western blot method; assay type: functional, cell-based

C[C@H]1CCC/C=C/[C@@H]2C[C@H](OC(=O)CCCC(=O)OCCOc3no[n+]([O-])c3S(=O)(=O)c3ccccc3)C[C@H]2[C@H](OC(=O)CCCC(=O)OCCOc2no[n+]([O-])c2S(=O)(=O)c2ccccc2)/C=C/C(=O)O1
Activity (HepG2 [1]): 32.84%
IC50 (PC-3): 25 nM
IC50 (HepG2 [2]): 180 nM
IC50 (L02): 6000 nM
selectivity ratio [3]: 33
Drug metabolism [4]: 98.5 µM
Activity (HepG2 [5]): 48.2%
Activity (HepG2 [6]): 31.78%
Activity (HepG2 [7]): 2.67%
Activity (HepG2 [8]): 68.06%
Activity (HepG2 [9]): 7.2%
Activity (HepG2 [10]): 63.24%
Activity (HepG2 [11]): 30.54%
Activity (HepG2 [12]): Active
Activity (HepG2 [13]): 11.76%
Activity (HepG2 [14]): 3%
Activity (HepG2 [15]): 13.23%
Activity (HepG2 [16]): 3.25%
Activity (HepG2 [17]): 3.49%
Activity (HepG2 [18]): 9.87%
Activity (HepG2 [19]): 8.7%
Activity (HepG2 [20]): 12.24%
Activity (HepG2 [21]): Dose-dependent effect
Activity (HepG2 [22]): 16.58%
Activity (HepG2 [23]): 64.55%
Activity (HepG2 [24]): 60.14%
Activity (HepG2 [25]): Active
Activity (HepG2 [26]): Active
